Converted amounts (≈) assume the structure as drawn.
Assays:
[1] = system: Bacillus subtilis; assay: Antibacterial activity against Bacillus subtilis NCTC 1040 at 5 mg/ml after 24 hrs by agar disc diffusion method; type: functional; conditions: NCTC 1040, 24 h, read-out: DIZ
Method in brief: (§1)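 Agar well-diffusion using 1 cm wells, each loaded with 100 of compound solution (5 mg/mL in DMF). Bacteria were maintained on nutrient agar and plated as a standard suspension. Plates were incubated 24 h at 35 °C, and inhibition zone diameters were measured.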

[2] = system: Candida albicans; assay: Antifungal activity against Candida albicans IMRU 3669 at 5 mg/ml by agar disc diffusion method; type: functional; conditions: read-out: DIZ
[3] = system: Micrococcus luteus; assay: Antibacterial activity against Sarcina lutea ATCC 934 at 5 mg/ml after 24 hrs by agar disc diffusion method; type: functional; conditions: ATCC 934, 24 h, read-out: DIZ; method in brief: as §1
[4] = Antitumor activity against mouse EAC cells assessed as inhibition of cell viability at 100 ug/ml by Trypan blue assay; type: functional; conditions: Ehrlich
Method in brief: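 EAC cells were taken by needle aspiration of ascitic fluid from preinoculated mice and diluted 1:10 in saline. Then 0.1 mL of cell suspension, 0.8 mL RPMI 1640 and 0.1 mL compound were incubated 2 h at 37 °C. Dead cells were counted by trypan blue exclusion, and % non-viable = non-viable/total cells × 100.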

[5] = system: Escherichia coli; assay: Antibacterial activity against Escherichia coli NCTC 10416 at 5 mg/ml after 24 hrs by agar disc diffusion method; type: functional; conditions: NCTC 10416, 24 h, read-out: DIZ; method in brief: as §1
[6] = system: Staphylococcus aureus; assay: Antibacterial activity against Staphylococcus aureus NCTC 7447 at 5 mg/ml after 24 hrs by agar disc diffusion method; type: functional; conditions: NCTC 7447, 24 h, read-out: DIZ; method in brief: as §1
[7] = system: Aspergillus flavus; assay: Antifungal activity against Aspergillus flavus at 5 mg/ml by agar disc diffusion method; type: functional; conditions: read-out: DIZ
[8] = system: MCF7; assay: Cytotoxicity against human MCF7 cells assessed as surviving fraction at 50 ug/ml after 48 hrs by SRB assay relative to control; type: functional
Method in brief: (§2)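 SRB assay per Skehan: compounds at 5.0, 12.5, 25 and 50 were added to cell monolayers in triplicate wells per dose for 48 h at 37 °C, 5% CO2. Cells were then fixed and stained with SRB, excess stain was removed with acetic acid, and bound dye was recovered in Tris EDTA. Surviving fraction was plotted against concentration, and IC50 was read from the dose–response curves.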

[9] = system: HepG2; assay: Cytotoxicity against human HepG2 cells assessed as surviving fraction at 25 ug/ml after 48 hrs by SRB assay relative to control; type: functional; method in brief: as §2
[10] = system: HeLa; assay: Cytotoxicity against human HeLa cells assessed as surviving fraction at 25 ug/ml after 48 hrs by SRB assay relative to control; type: functional; method in brief: as §2
[11] = system: HCT-116; assay: Cytotoxicity against human HCT116 cells assessed as surviving fraction at 50 ug/ml after 48 hrs by SRB assay relative to control; type: functional; method in brief: as §2
[12] = system: HeLa; assay: Cytotoxicity against human HeLa cells assessed as surviving fraction at 12.5 ug/ml after 48 hrs by SRB assay relative to control; type: functional; method in brief: as §2
[13] = system: MCF7; assay: Cytotoxicity against human MCF7 cells assessed as surviving fraction at 25 ug/ml after 48 hrs by SRB assay relative to control; type: functional; method in brief: as §2
[14] = system: HeLa; assay: Cytotoxicity against human HeLa cells assessed as surviving fraction at 50 ug/ml after 48 hrs by SRB assay relative to control; type: functional; method in brief: as §2
[15] = system: HepG2; assay: Cytotoxicity against human HepG2 cells assessed as surviving fraction at 5 ug/ml after 48 hrs by SRB assay relative to control; type: functional; method in brief: as §2
[16] = system: HEp-2; assay: Cytotoxicity against human Hep2 cells assessed as surviving fraction at 50 ug/ml after 48 hrs by SRB assay relative to control; type: functional; method in brief: as §2
[17] = system: HeLa; assay: Cytotoxicity against human HeLa cells assessed as surviving fraction at 5 ug/ml after 48 hrs by SRB assay relative to control; type: functional; method in brief: as §2
[18] = system: HepG2; assay: Cytotoxicity against human HepG2 cells after 48 hrs by SRB assay; type: functional, cell-based; conditions: HepG2, 48 h; method in brief: as §2
[19] = system: MCF7; assay: Cytotoxicity against human MCF7 cells assessed as surviving fraction at 12.5 ug/ml after 48 hrs by SRB assay relative to control; type: functional; method in brief: as §2
[20] = system: HEp-2; assay: Cytotoxicity against human Hep2 cells after 48 hrs by SRB assay; type: functional, cell-based; conditions: HEp-2, 48 h; method in brief: as §2
[21] = system: HeLa; assay: Cytotoxicity against human HeLa cells after 48 hrs by SRB assay; type: functional, cell-based; method in brief: as §2
[22] = system: HCT-116; assay: Cytotoxicity against human HCT116 cells assessed as surviving fraction at 5 ug/ml after 48 hrs by SRB assay relative to control; type: functional; method in brief: as §2
[23] = system: HepG2; assay: Cytotoxicity against human HepG2 cells assessed as surviving fraction at 50 ug/ml after 48 hrs by SRB assay relative to control; type: functional; method in brief: as §2
[24] = system: MCF7; assay: Cytotoxicity against human MCF7 cells after 48 hrs by SRB assay; type: functional, cell-based; conditions: MCF7, 48 h; method in brief: as §2
[25] = system: HepG2; assay: Cytotoxicity against human HepG2 cells assessed as surviving fraction at 12.5 ug/ml after 48 hrs by SRB assay relative to control; type: functional; method in brief: as §2
[26] = system: HEp-2; assay: Cytotoxicity against human Hep2 cells assessed as surviving fraction at 12.5 ug/ml after 48 hrs by SRB assay relative to control; type: functional; method in brief: as §2
[27] = system: HCT-116; assay: Cytotoxicity against human HCT116 cells after 48 hrs by SRB assay; type: functional, cell-based; conditions: HCT-116, 48 h; method in brief: as §2
[28] = system: HCT-116; assay: Cytotoxicity against human HCT116 cells assessed as surviving fraction at 12.5 ug/ml after 48 hrs by SRB assay relative to control; type: functional; method in brief: as §2
[29] = system: MCF7; assay: Cytotoxicity against human MCF7 cells assessed as surviving fraction at 5 ug/ml after 48 hrs by SRB assay relative to control; type: functional; method in brief: as §2
[30] = system: HCT-116; assay: Cytotoxicity against human HCT116 cells assessed as surviving fraction at 25 ug/ml after 48 hrs by SRB assay relative to control; type: functional; method in brief: as §2
[31] = system: HEp-2; assay: Cytotoxicity against human Hep2 cells assessed as surviving fraction at 5 ug/ml after 48 hrs by SRB assay relative to control; type: functional; method in brief: as §2
[32] = system: HEp-2; assay: Cytotoxicity against human Hep2 cells assessed as surviving fraction at 25 ug/ml after 48 hrs by SRB assay relative to control; type: functional; method in brief: as §2

COc1ccc(N2C(=N)C(=S)N(c3ccc(Br)cc3)C2=O)cc1
zone of inhibition at 5000 µg/mL [1]: 18 mm | zone of inhibition at 5000 µg/mL [2]: 12 mm | zone of inhibition at 5000 µg/mL [3]: 19 mm | inhibition at 100 µg/mL [4]: 10% | zone of inhibition at 5000 µg/mL [5]: 16 mm | zone of inhibition at 5000 µg/mL [6]: 13 mm | zone of inhibition at 5000 µg/mL [7]: 18 mm

Cc1ccc(N2C(=N)C(=S)N(c3ccc(Br)cc3)C2=O)cc1
zone of inhibition at 5000 µg/mL [1]: 18 mm | zone of inhibition at 5000 µg/mL [2]: 14 mm | zone of inhibition at 5000 µg/mL [3]: 14 mm | inhibition at 100 µg/mL [4]: 20% | zone of inhibition at 5000 µg/mL [5]: 16.5 mm | zone of inhibition at 5000 µg/mL [6]: 18 mm | zone of inhibition at 5000 µg/mL [7]: 15 mm

N=C1C(=S)N(c2ccc(Br)cc2)C(=O)N1Cc1ccccc1
zone of inhibition at 5000 µg/mL [1]: 17 mm | zone of inhibition at 5000 µg/mL [2]: 17 mm | zone of inhibition at 5000 µg/mL [3]: 18 mm | inhibition at 100 µg/mL [4]: 45% | zone of inhibition at 5000 µg/mL [5]: 18.5 mm | zone of inhibition at 5000 µg/mL [6]: 15.5 mm | zone of inhibition at 5000 µg/mL [7]: 15 mm

CSc1ccc(N2C(=N)C(=S)N(c3ccc(I)cc3)C2=O)cc1
zone of inhibition at 5000 µg/mL [1]: 16 mm | zone of inhibition at 5000 µg/mL [2]: 16.5 mm | zone of inhibition at 5000 µg/mL [3]: 14 mm | inhibition at 100 µg/mL [4]: 10% | zone of inhibition at 5000 µg/mL [5]: 14.5 mm | zone of inhibition at 5000 µg/mL [6]: 16.5 mm | zone of inhibition at 5000 µg/mL [7]: 15 mm

COc1ccc(N2C(=N)C(=S)N(c3ccc(I)cc3)C2=O)cc1
zone of inhibition at 5000 µg/mL [1]: 19.5 mm | zone of inhibition at 5000 µg/mL [2]: 23 mm | zone of inhibition at 5000 µg/mL [3]: 18 mm | inhibition at 100 µg/mL [4]: 20% | zone of inhibition at 5000 µg/mL [5]: 19 mm | zone of inhibition at 5000 µg/mL [6]: 18.5 mm | zone of inhibition at 5000 µg/mL [7]: 18 mm

Cc1ccc(N2C(=N)C(=S)N(c3ccc(I)cc3)C2=O)cc1
zone of inhibition at 5000 µg/mL [1]: 16.5 mm | zone of inhibition at 5000 µg/mL [2]: 17 mm | zone of inhibition at 5000 µg/mL [3]: 13 mm | inhibition at 100 µg/mL [4]: 40% | zone of inhibition at 5000 µg/mL [5]: 14 mm | zone of inhibition at 5000 µg/mL [6]: 17 mm | zone of inhibition at 5000 µg/mL [7]: 14 mm

N=C1C(=S)N(c2ccc(I)cc2)C(=O)N1Cc1ccccc1
zone of inhibition at 5000 µg/mL [1]: 15 mm | zone of inhibition at 5000 µg/mL [2]: 13 mm | zone of inhibition at 5000 µg/mL [3]: 12 mm | inhibition at 100 µg/mL [4]: 30% | zone of inhibition at 5000 µg/mL [5]: 14 mm | zone of inhibition at 5000 µg/mL [6]: 15 mm | zone of inhibition at 5000 µg/mL [7]: 15 mm

COc1ccc(N2C(=O)N(c3ccc(SC)cc3)C(=N)C2=S)c(OC)c1
zone of inhibition at 5000 µg/mL [1]: 18 mm | Activity [8]: 0.28 | Activity [9]: 0.19 | Activity [10]: 0.2 | Activity [11]: 0.35 | Activity [12]: 0.37 | Activity [13]: 0.19 | Activity [14]: 0.22 | Activity [15]: 0.69 | Activity [16]: 0.27 | Activity [17]: 0.74 | IC50 [18]: 11.8 mg/L (≈ 30.5 µM) | Activity [19]: 0.49 | IC50 [20]: 12.1 mg/L (≈ 31.2 µM) | IC50 [21]: 9.83 mg/L (≈ 25.4 µM) | Activity [22]: 0.74 | Activity [23]: 0.24 | zone of inhibition at 5000 µg/mL [2]: 20 mm | zone of inhibition at 5000 µg/mL [3]: 18 mm | IC50 [24]: 12 mg/L (≈ 31 µM) | Activity [25]: 0.47 | Activity [26]: 0.49 | IC50 [27]: 10.6 mg/L (≈ 27.4 µM) | inhibition at 100 µg/mL [4]: 70% | zone of inhibition at 5000 µg/mL [5]: 19 mm | Activity [28]: 0.42 | Activity [29]: 0.68 | Activity [30]: 0.24 | zone of inhibition at 5000 µg/mL [6]: 18 mm | Activity [31]: 0.71 | zone of inhibition at 5000 µg/mL [7]: 14 mm | Activity [32]: 0.2

— ChEMBL document CHEMBL1782009, “Synthesis and characterization of new types of halogenated and alkylated imidazolidineiminothiones and a comparative study of their antitumor, antibacterial, and antifungal activities” (Eur J Med Chem, 2011)
